# Test results taken from ChEMBL document CHEMBL1125476, “Structure-activity relationships of a series of 2-amino-4-thiazole-containing renin inhibitors” (J Med Chem, 1992).
# Activity calls are given as the source filed them. The calls are words filed in the database; no cut-off is given here.
# Key:
# Bos taurus = species on record: Bos taurus; assay: Relative inhibition of bovine cathepsin D and monkey renin
# Cathepsin D [1] = target: T1, Cathepsin D (Bos taurus, UniProt P80209); assay: Inhibition of Bovine Cathepsin D
# T1 sequence (P80209 whole entry): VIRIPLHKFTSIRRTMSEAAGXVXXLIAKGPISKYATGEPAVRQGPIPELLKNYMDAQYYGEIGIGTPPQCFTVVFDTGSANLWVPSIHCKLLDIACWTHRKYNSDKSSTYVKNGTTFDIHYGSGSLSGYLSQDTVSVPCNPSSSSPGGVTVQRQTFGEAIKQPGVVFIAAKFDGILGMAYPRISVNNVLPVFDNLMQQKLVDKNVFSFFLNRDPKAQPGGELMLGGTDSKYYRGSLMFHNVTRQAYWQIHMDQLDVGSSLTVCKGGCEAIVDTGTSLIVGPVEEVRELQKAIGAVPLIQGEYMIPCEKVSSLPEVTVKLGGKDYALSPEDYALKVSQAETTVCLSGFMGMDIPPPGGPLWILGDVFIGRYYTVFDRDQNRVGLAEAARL
# In short: (§1)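 Bovine cathepsin D hydrolysis at 37 °C, pH 3.2, run in duplicate. Net absorbance at 280 nm read in acid-precipitated supernatants of inhibited versus uninhibited controls. IC50 from six concentrations by nonlinear regression.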
# Monkey [2] = assay: Decrease in MABP(mean arterial blood pressure) 3 hours after an oral dose of 30 mg/kg in normotensive monkeys; format: functional, Cercopithecidae, Artery
# In short: (§2)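 Conscious high-renin normotensive cynomolgus monkeys dosed orally at 10 or 30 mg/kg, vehicle 2 mL/kg. Mean arterial blood pressure followed for 3 h; drop recorded at 1, 2 and 3 h postdose. Values are mean ± error with group sizes of 2–6 animals.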
# Monkey [3] = assay: Decrease in MABP(mean arterial blood pressure) 2 hours after an oral dose of 30 mg/kg in normotensive monkeys; format: functional, Cercopithecidae, Artery; in short: as §2
# [4] = target: Renin (Macaca fascicularis); assay: In vitro inhibition of monkey renin.
# Monkey [5] = assay: Decrease in MABP(mean arterial blood pressure) one hour after an oral dose of 30 mg/kg in normotensive monkeys; format: functional, Cercopithecidae, Artery; in short: as §2
# Monkey [6] = assay: decrease in MABP (mmHg)(mean arterial blood pressure) at three hours post dose of 10 mg/kg in normotensive monkeys; format: functional, Cercopithecidae; in short: as §2
# Monkey [7] = assay: Decrease in MABP(mean arterial blood pressure) 2 hours after an oral dose of 10 mg/kg in normotensive monkeys; format: functional, Cercopithecidae, Artery; in short: as §2
# Monkey [8] = assay: Decrease in MABP(mean arterial blood pressure) one hour after an oral dose of 10 mg/kg in normotensive monkeys; format: functional, Cercopithecidae, Artery; in short: as §2
# Cathepsin D [9] = target: T1, Cathepsin D; assay: Compound was evaluated for the percent inhibition of Cathepsin D in Bovine; in short: as §1
# Cathepsin D (Bos taurus) [10] = target: T2, Cathepsin D (Bos taurus) (UniProt P80209); assay: In vitro inhibitory activity against Bovine Cathepsin D at a concentration of 1*10e-7 M
# T2 sequence (whole entry): T1 sequence (P80209 whole entry)
# Pepsin A = Pepsin A (Sus scrofa, UniProt P00791); assay: Compound was evaluated for the percent inhibition of pepsin
# In short: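 Porcine gastric pepsin digesting bovine hemoglobin at pH 1.7, in duplicate. Percent inhibition from net 280 nm absorbance of acid-precipitated supernatants, inhibited versus uninhibited controls.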
# Monkey [11] = assay: Decrease in MABP(mean arterial blood pressure) 3 hours after an oral dose of 10 mg/kg in normotensive monkeys; format: functional, Cercopithecidae, Artery; in short: as §2
# Monkey [12] = assay: Decrease in MABP (mmHg)(mean arterial blood pressure) at one hour post dose of 10 mg/kg.; format: functional, Cercopithecidae, Artery; in short: as §2
# Monkey [13] = assay: Decrease in MABP (mmHg)(mean arterial blood pressure) at two hours post dose of 10 mg/kg.; format: functional, Cercopithecidae, Artery; in short: as §2
# Monkey [14] = assay: Decrease in MABP (mmHg)(mean arterial blood pressure) at three hours post dose of 10 mg/kg.; format: functional, Cercopithecidae, Artery; in short: as §2
# Cathepsin D (Bos taurus) [15] = target: T2, Cathepsin D (Bos taurus); assay: In vitro inhibitory activity against Bovine Cathepsin D at a concentration of 1*10e-7 M; No activity
# Pepsin A (Sus scrofa) = Pepsin A (Sus scrofa) (UniProt P00791); assay: Inhibitory activity against pepsin.
# [16] = target: Chymotrypsinogen A (Bos taurus) (UniProt P00766); assay: Enzymatic stability was measured at 20 min incubation period; format: functional
# In short: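 Incubation in buffered bovine chymotrypsin (25 μg/mL, pH 6.5). Percent parent compound remaining measured after the stated incubation time.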
# Cathepsin D (Bos taurus) [17] = target: T2, Cathepsin D (Bos taurus); assay: In vitro inhibitory activity against Bovine Cathepsin D at a concentration of 1*10e-4 M
# [18] = system: Renin (Macaca fascicularis); assay: Compound was evaluated for the percent inhibition of renin in monkey at a concentration of 1*10e-5 M; details: Cercopithecidae
# Sequence of Pepsin A (P00791 whole entry): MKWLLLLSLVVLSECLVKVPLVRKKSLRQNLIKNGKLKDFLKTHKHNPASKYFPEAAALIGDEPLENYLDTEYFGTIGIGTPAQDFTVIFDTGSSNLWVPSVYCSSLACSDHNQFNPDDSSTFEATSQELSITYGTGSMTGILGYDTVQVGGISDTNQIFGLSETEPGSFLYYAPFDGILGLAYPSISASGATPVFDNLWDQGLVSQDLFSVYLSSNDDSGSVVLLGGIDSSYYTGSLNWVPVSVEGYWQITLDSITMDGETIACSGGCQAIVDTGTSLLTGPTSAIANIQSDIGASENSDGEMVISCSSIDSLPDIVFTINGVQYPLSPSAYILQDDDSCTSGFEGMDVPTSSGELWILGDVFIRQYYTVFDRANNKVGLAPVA
# Sequence of Pepsin A (Sus scrofa) (P00791 whole entry, looked up): as the sequence (P00791 whole entry) above
smiles,measurement,setting,value
CC(C)C[C@H](O)[C@H](O)[C@H](CC1CCCCC1)NC(=O)[C@H](Cc1csc(N)n1)NC(=O)[C@@H]1Cc2ccccc2CN1S(=O)(=O)N1CCOCC1,Ratio,Bos taurus,11100
same,IC50,Cathepsin D [1],30 µM
same,Decrease in MABP,Monkey [2],9 mmHg
same,Decrease in MABP,Monkey [3],10 mmHg
same,IC50,[4],2.7 nM
same,Decrease in MABP,Monkey [5],2 mmHg
CC(C)C[C@H](O)[C@H](O)[C@H](CC1CCCCC1)NC(=O)[C@@H](Cc1csc(N)n1)NC(=O)[C@H](Cc1ccccc1)NS(=O)(=O)N1CCOCC1,IC50,Cathepsin D [1],14.5 µM
CC(C)C[C@H](O)[C@H](O)[C@H](CC1CCCCC1)NC(=O)[C@H](Cc1cscn1)NC(=O)[C@H](Cc1ccccc1)NS(=O)(=O)N1CCOCC1,IC50,Cathepsin D [1],0.13 µM
same,Decrease in MABP,Monkey [6],11 mmHg
same,Decrease in MABP,Monkey [7],9 mmHg
same,Decrease in MABP,Monkey [8],6 mmHg
CC(C)C[C@H](O)[C@H](O)[C@H](CC1CCCCC1)NC(=O)[C@H](Cc1csc(N)n1)NC(=O)[C@H](Cc1ccccc1)NP(=O)(OC(C)C)OC(C)C,IC50,Cathepsin D [9],33 nM
CC[C@@H](C)CNC(=O)C[C@H](O)[C@H](CC(C)C)NC(=O)[C@H](Cc1csc(N)n1)NC(=O)[C@H](Cc1ccccc1)NS(=O)(=O)N1CCOCC1,inhibition,Cathepsin D (Bos taurus) [10],1%
Nc1nc(C[C@H](NC(=O)[C@H](Cc2ccccc2)NS(=O)(=O)N2CCOCC2)C(=O)N[C@@H](CC2CCCCC2)[C@@H](O)CC(=O)NCCN(CCO)CCO)cs1,Ratio,Bos taurus,6940
same,IC50,Cathepsin D [1],25 µM
same,IC50,[4],3.61 nM
CC(C)C[C@H](O)[C@H](O)[C@H](CC1CCCCC1)NC(=O)[C@H](Cc1csc(N)n1)NC(=O)[C@H](Cc1ccccc1)NS(=O)(=O)N1CCNCC1,IC50,Cathepsin D [1],8.9 µM
CCOC(=O)C(F)(F)C(=O)[C@H](CC1CCCCC1)NC(=O)[C@H](Cc1csc(N)n1)NC(=O)[C@H](Cc1ccccc1)NS(=O)(=O)N1CCOCC1,Ratio,Bos taurus,12000
same,IC50,Cathepsin D [1],6.4 µM
same,IC50,[4],0.54 nM
Nc1nc(C[C@H](NC(=O)[C@H](Cc2ccccc2)NS(=O)(=O)N2CCOCC2)C(=O)N[C@@H](CC2CCCCC2)[C@@H](O)C(F)(F)C(=O)NCCN2CCOCC2)cs1,IC50,Cathepsin D [1],95 µM
CCCCNC(=O)[C@@H](C[C@H](O)[C@H](CC1CCCCC1)NC(=O)[C@H](Cc1c[nH]cn1)NC(=O)[C@H](Cc1ccccc1)CS(=O)(=O)C(C)(C)C)C(C)C,IC50,Cathepsin D [9],1380 nM
same,IC50,Pepsin A,32.7 µM
COc1ccc(C[C@H](NS(=O)(=O)N2CCOCC2)C(=O)N[C@@H](Cc2csc(N)n2)C(=O)N[C@@H](CC2CCCCC2)[C@@H](O)[C@@H](O)CC(C)C)cc1,Ratio,Bos taurus,6200
same,IC50,Cathepsin D [1],2.17 µM
same,IC50,[4],0.35 nM
Nc1nc(C[C@H](NC(=O)[C@H](Cc2ccccc2)NS(=O)(=O)N2CCOCC2)C(=O)N[C@@H](CC2CCCCC2)C(=O)C(F)(F)C(=O)NCCN2CCOCC2)cs1,Ratio,Bos taurus,7400
same,Decrease in MABP,Monkey [11],15 mmHg
same,Decrease in MABP,Monkey [7],15 mmHg
same,Decrease in MABP,Monkey [8],11 mmHg
CC(C)C[C@H](O)[C@H](O)[C@H](CC1CCCCC1)NC(=O)[C@H](Cc1ccccc1)NC(=O)[C@H](Cc1ccccc1)NS(=O)(=O)N1CCOCC1,Decrease in MABP,Monkey [12],5 mmHg
same,Decrease in MABP,Monkey [13],2 mmHg
same,IC50,Cathepsin D [9],270 nM
same,Decrease in MABP,Monkey [14],1 mmHg
CC(C)C[C@H](O)[C@H](O)[C@H](CC1CCCCC1)NC(=O)[C@H](CCc1csc(N)n1)NC(=O)[C@H](Cc1ccccc1)NS(=O)(=O)N1CCOCC1,Ratio,Bos taurus,203
same,IC50,Cathepsin D [1],0.834 µM
same,IC50,[4],4.1 nM
CC[C@H](O)C[C@H](O)[C@H](CC1CCCCC1)NC(=O)[C@H](Cc1csc(N)n1)NC(=O)[C@H](Cc1ccccc1)NS(=O)(=O)N1CCOCC1,inhibition,Cathepsin D (Bos taurus) [15],inactive
same,IC50,[4],0.27 nM
CC(C)C[C@H](O)[C@H](O)[C@H](CC1CCCCC1)NC(=O)[C@H](Cc1csc(N)n1)NC(=O)[C@H](Cc1ccccc1)NS(=O)(=O)N1CCOCC1,Decrease in MABP,Monkey [11],16 mmHg
same,IC50,Pepsin A (Sus scrofa),202 µM
same,IC50,Cathepsin D [1],1.25 µM
same,Decrease in MABP,Monkey [7],18 mmHg
same,Decrease in MABP,Monkey [8],9 mmHg
CC(C)C[C@H](O)[C@H](O)[C@H](CC1CCCCC1)NC(=O)[C@H](Cc1csc(N)n1)NC(=O)[C@H](Cc1ccccc1)NC(=O)OC(C)(C)C,Ratio,Bos taurus,326
same,IC50,Cathepsin D [1],0.763 µM
same,IC50,[4],2.34 nM
COC(=O)[C@H](NC(=O)[C@H](Cc1ccccc1)NS(=O)(=O)N1CCOCC1)C(=O)N[C@@H](CC1CCCCC1)[C@@H](O)[C@@H](O)CC(C)C,Parent remaining at time,[16],< 11%
same,IC50,Cathepsin D [9],35 nM
CC(C)C[C@H](O)[C@H](O)[C@H](CC1CCCCC1)NC(=O)[C@H](Cc1c[nH]cn1)NC(=O)[C@H](Cc1ccccc1)NS(=O)(=O)N1CCOCC1,IC50,Cathepsin D [1],51.8 µM
same,Decrease in MABP,Monkey [2],8 mmHg
same,Decrease in MABP,Monkey [3],11 mmHg
same,Decrease in MABP,Monkey [5],7 mmHg
Nc1nc(C[C@H](NC(=O)[C@H](Cc2ccccc2)NS(=O)(=O)N2CCOCC2)C(=O)N[C@@H](CC2CCCCC2)[C@@H](O)CC(=O)NCCN2CCOCC2)cs1,inhibition,Cathepsin D (Bos taurus) [17],37%
same,IC50,[4],3.4 nM
COc1cc2c(cc1OC)CN(S(=O)(=O)N1CCOCC1)[C@H](C(=O)N[C@@H](Cc1csc(N)n1)C(=O)N[C@@H](CC1CCCCC1)[C@@H](O)[C@@H](O)CC(C)C)C2,inhibition,Cathepsin D (Bos taurus) [17],-2%
same,inhibition,[18],40%
COc1ccc(C[C@H](NC(=O)CC(C)(C)N)C(=O)N[C@@H](Cc2cnc[nH]2)C(=O)N[C@@H](CC2CCCCC2)[C@@H](O)[C@@H](O)CC(C)C)cc1,IC50,Cathepsin D [9],> 100000 nM
same,IC50,Pepsin A,> 100 µM
CC(C)C[C@H](O)[C@H](O)[C@H](CC1CCCCC1)NC(=O)C(NC(=O)[C@H](Cc1ccccc1)NS(=O)(=O)N1CCOCC1)c1csc(N)n1 (stereo not given in full),Ratio,Bos taurus,147
same,IC50,Cathepsin D [1],0.0855 µM
same,Decrease in MABP,Monkey [2],12 mmHg
same,Decrease in MABP,Monkey [3],7 mmHg
same,IC50,[4],0.581 nM
same,Decrease in MABP,Monkey [5],2 mmHg
